{"source": "ChEMBL document CHEMBL1137537", "about": "“Novel oxotremorine-related heterocyclic derivatives: Synthesis and in vitro pharmacology at the muscarinic receptor subtypes” (Bioorg Med Chem, 2007)", "key": {"Cavia porcellus": {"species": "Cavia porcellus", "experiment": "Intrinsic activity at muscarinic M2 receptor in electrically stimulated guinea-pig left atrium relative to benthanechol", "type": "tissue-based", "details": "Cardiac atrium", "in_short": "(§1)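 Intrinsic activity as ratio of compound's maximal response to that of reference full agonist (McN-A-343 for vas deferens, bethanechol for atrium and ileum), from cumulative concentration–response curves; mean of 6-8 experiments.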"}, "[1]": {"target": "T1, Muscarinic acetylcholine receptor M1 (Homo sapiens, UniProt P11229)", "T1 sequence (P11229 whole entry)": "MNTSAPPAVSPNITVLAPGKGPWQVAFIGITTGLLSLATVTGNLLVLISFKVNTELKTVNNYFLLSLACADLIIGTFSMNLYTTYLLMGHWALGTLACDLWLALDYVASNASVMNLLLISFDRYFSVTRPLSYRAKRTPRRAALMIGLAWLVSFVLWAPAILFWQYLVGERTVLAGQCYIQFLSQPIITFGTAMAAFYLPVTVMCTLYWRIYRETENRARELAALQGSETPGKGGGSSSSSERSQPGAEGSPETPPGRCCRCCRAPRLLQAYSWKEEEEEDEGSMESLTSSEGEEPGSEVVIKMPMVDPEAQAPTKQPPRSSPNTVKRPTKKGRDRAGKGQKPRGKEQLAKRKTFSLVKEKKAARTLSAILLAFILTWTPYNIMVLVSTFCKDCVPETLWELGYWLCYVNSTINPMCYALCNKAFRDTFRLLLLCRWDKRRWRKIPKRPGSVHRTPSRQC", "experiment": "biochemical", "type": "cell-based, CHO"}, "Oryctolagus cuniculus": {"species": "Oryctolagus cuniculus", "experiment": "Intrinsic activity at muscarinic M1 receptor in electrically stimulated New Zealand rabbit vas deferens relative to McN-A-343", "type": "tissue-based", "in_short": "as §1"}, "[2]": {"target": "T2, Muscarinic acetylcholine receptor M4 (Homo sapiens, UniProt P08173)", "T2 sequence (P08173 whole entry)": "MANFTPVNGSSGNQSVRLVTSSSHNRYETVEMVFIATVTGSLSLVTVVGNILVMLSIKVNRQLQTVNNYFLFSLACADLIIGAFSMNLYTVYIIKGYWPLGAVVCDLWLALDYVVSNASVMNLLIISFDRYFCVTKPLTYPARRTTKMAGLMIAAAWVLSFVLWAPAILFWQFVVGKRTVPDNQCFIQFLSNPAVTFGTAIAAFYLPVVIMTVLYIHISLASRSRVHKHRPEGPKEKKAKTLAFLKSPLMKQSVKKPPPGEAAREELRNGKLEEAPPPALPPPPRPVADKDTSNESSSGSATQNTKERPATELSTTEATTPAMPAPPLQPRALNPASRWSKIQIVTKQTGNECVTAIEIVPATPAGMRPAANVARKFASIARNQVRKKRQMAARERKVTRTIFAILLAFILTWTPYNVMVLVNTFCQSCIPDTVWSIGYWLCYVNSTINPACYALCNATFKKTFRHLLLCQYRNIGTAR", "experiment": "Displacement of [3H]QNB from human muscarinic M4 receptor expressed in CHO cells", "type": "cell-based", "in_short": "(§2)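 Membranes (10-50 µg protein) from stable CHO lines expressing human m2-m5, competed against 180 pM [3H]QNB in 50 mM Tris-HCl pH 7.4 with 1% DMSO; 120 min at 25 °C to equilibrium; nonspecific binding with 0.5 µM atropine; GF-C filtration, scintillation counting; IC50 by logistic fit, Ki via Cheng–Prusoff using saturation-derived KD (5–2500 pM [3H]QNB).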"}, "[3]": {"experiment": "Antagonist activity at muscarinic M2 receptor in electrically stimulated guinea-pig left atrium", "type": "functional, Cavia porcellus, Cardiac atrium", "in_short": "(§3)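 Antagonist mode: after 30 min incubation with test compound (10 nM–100 µM), concentration–response curve to full agonist (bethanechol or McN-A-343) repeated; pKB as molar concentration giving twofold EC50 shift, Furchgott's method; mean of 6-8 experiments.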"}, "[4]": {"target": "Muscarinic acetylcholine receptor M3 (Cavia porcellus) (UniProt Q8VH26)", "sequence (Q8VH26 1-587)": "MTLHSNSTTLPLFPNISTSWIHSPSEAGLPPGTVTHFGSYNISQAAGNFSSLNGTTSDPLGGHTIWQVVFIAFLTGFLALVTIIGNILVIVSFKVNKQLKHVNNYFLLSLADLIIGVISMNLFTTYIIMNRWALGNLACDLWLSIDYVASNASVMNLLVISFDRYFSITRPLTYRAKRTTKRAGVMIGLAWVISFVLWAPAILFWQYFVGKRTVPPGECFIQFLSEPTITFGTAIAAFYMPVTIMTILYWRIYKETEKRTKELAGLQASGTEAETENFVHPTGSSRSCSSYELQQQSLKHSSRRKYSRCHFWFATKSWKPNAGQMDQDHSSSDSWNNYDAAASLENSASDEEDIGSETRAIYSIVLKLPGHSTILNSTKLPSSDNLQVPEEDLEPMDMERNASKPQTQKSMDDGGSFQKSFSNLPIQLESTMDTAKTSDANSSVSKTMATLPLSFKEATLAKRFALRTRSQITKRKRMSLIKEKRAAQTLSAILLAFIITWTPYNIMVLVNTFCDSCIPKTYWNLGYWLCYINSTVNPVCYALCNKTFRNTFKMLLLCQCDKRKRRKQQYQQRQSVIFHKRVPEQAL", "experiment": "Intrinsic activity at muscarinic M3 receptor in guinea-pig ileum relative to benthanechol", "type": "tissue-based", "in_short": "as §1"}, "[5]": {"target": "T3, Muscarinic acetylcholine receptor M5 (Homo sapiens, UniProt P08912)", "T3 sequence (P08912 whole entry)": "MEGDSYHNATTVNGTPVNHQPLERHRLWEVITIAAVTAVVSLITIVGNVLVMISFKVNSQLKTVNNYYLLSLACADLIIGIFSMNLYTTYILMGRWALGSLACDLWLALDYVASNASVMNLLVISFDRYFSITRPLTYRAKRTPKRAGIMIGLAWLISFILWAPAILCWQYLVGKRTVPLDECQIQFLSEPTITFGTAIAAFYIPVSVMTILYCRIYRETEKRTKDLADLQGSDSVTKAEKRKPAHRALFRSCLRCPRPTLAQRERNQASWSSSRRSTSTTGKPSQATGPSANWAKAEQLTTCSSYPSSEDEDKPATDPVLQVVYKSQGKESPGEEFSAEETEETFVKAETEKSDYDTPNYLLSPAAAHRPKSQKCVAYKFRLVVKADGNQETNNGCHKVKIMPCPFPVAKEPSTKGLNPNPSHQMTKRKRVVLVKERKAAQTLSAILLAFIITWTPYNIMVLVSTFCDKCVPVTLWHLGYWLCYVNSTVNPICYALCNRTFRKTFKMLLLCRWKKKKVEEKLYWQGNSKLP", "experiment": "Displacement of [3H]QNB from human muscarinic M5 receptor expressed in CHO cells", "type": "cell-based"}, "[6]": {"target": "Muscarinic acetylcholine receptor M3 (Homo sapiens, UniProt P20309)", "sequence (P20309 whole entry)": "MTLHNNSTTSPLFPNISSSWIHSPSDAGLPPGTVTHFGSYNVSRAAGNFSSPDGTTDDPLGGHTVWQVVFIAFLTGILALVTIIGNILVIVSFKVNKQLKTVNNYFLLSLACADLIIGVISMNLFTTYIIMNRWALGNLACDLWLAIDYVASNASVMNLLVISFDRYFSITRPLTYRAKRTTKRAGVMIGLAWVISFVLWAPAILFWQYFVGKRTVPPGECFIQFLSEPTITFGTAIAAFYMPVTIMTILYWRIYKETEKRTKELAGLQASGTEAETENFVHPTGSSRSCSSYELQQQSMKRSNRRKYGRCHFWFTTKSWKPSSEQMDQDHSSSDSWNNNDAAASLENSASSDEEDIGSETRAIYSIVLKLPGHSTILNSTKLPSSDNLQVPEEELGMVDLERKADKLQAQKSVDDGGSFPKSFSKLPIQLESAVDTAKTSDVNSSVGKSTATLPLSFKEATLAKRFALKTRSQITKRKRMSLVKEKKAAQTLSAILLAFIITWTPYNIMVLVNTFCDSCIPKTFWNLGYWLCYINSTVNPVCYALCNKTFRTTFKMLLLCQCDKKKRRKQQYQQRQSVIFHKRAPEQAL", "experiment": "Displacement of [3H]QNB from human muscarinic M3 receptor expressed in CHO cells", "type": "cell-based"}, "[7]": {"target": "T4, Muscarinic acetylcholine receptor M2 (Homo sapiens, UniProt P08172)", "T4 sequence (P08172 whole entry)": "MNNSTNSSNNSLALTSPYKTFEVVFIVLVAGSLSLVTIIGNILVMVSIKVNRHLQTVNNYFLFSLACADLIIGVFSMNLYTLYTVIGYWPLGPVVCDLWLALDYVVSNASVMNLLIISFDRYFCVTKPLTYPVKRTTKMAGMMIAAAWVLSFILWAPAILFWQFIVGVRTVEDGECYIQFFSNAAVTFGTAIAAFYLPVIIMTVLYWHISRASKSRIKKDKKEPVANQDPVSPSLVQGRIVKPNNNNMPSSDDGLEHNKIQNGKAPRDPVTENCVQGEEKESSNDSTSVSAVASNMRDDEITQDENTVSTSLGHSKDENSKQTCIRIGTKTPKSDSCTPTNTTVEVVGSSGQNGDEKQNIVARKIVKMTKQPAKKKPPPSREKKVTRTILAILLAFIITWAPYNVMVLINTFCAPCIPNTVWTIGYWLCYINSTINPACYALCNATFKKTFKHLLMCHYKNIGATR", "experiment": "Displacement of [3H]QNB from human muscarinic M2 receptor expressed in CHO cells", "type": "cell-based", "in_short": "as §2"}, "[8]": {"experiment": "Antagonist activity at muscarinic M1 receptor in electrically stimulated New Zealand rabbit vas deferens", "type": "functional, Oryctolagus cuniculus", "in_short": "as §3"}, "[9]": {"target": "Muscarinic acetylcholine receptor M3 (Cavia porcellus) (UniProt Q8VH26)", "experiment": "Antagonist activity at muscarinic M3 receptor in guinea-pig ileum", "type": "functional, tissue-based", "in_short": "as §3"}}, "data": [{"compound": "O=C(O)C(=O)O.O=C1CCON1CC#CCN1CCCCC1", "values": [{"measurement": "Intrinsic activity", "setting": "Cavia porcellus", "value": 0.2}, {"measurement": "Ki", "setting": "[1]", "value": 0.819, "unit": "µM"}, {"measurement": "Intrinsic activity", "setting": "Oryctolagus cuniculus", "value": 0}, {"measurement": "Ki", "setting": "[2]", "value": 0.792, "unit": "µM"}, {"measurement": "pKb", "setting": "[3]", "value": 5.94}, {"measurement": "Intrinsic activity", "setting": "[4]", "value": 0}, {"measurement": "Ki", "setting": "[5]", "value": 0.544, "unit": "µM"}, {"measurement": "Ki", "setting": "[6]", "value": 0.537, "unit": "µM"}, {"measurement": "Ki", "setting": "[7]", "value": 0.04, "unit": "µM"}, {"measurement": "pKb", "setting": "[8]", "value": 6.45}, {"measurement": "pKb", "setting": "[9]", "value": 5.55}]}]}
